Active and inactive are the calls of the source. The calls are words filed in the database; no cut-off is given here.
Key:
Haemonchus contortus [1] = test: Parasiticidal activity against Haemonchus contortus McMaster; assay type: functional
Outline: (§1)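 Larval development assay with Haemonchus contortus larvae. The endpoint was LD99, and the assay was performed by an external screening contractor.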

Ctenocephalides felis [2] = test: Parasiticidal activity against Ctenocephalides felis; assay type: functional
Ctenocephalides felis [3] = test: Parasiticidal activity against Ctenocephalides felis after 24 hrs; assay type: functional; parameters: concentration or dose not given beside the values
Outline: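 Single-dose in vitro cat flea assay: compound in acetone (0.5 mL) coated on the base of four 100 mL flasks at 1.26 µg/cm². Flasks held at 25 ± 1 °C and 75 ± 5% humidity for 24 h. Dead fleas counted per flask, and pooled data expressed as percent mortality.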

Ctenocephalides felis [4] = test: Parasiticidal activity against Ctenocephalides felis after 8 hrs; assay type: functional
Outline: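 Cat flea contact assay: compound applied in acetone to the base of four flasks at 1.26 µg/cm², held at 25 ± 1 °C and 75 ± 5% humidity. Dead fleas counted at 8 h, and pooled counts converted to percent mortality.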

Saccharomyces cerevisiae = test: Parasiticide activity against Saccharomyces cerevisiae; assay type: functional, organism-based
[5] = system: Teladorsagia circumcincta; test: Parasiticidal activity against Ostertagia circumcincta McMaster; assay type: functional
Haemonchus contortus [6] = test: Parasiticidal activity against benzimidazole-resistant Haemonchus contortus Lawes; assay type: functional; outline: as §1
Haemonchus contortus [7] = test: Parasiticidal activity against levamisole-resistant Haemonchus contortus Lawes; assay type: functional; outline: as §1
Haemonchus contortus [8] = test: Parasiticidal activity against avermectin-resistant Haemonchus contortus CAVR; assay type: functional; outline: as §1
[9] = system: Trichostrongylus colubriformis; test: Parasiticidal activity against Trichostrongylus colubriformis; assay type: functional
Bacillus subtilis = test: Parasiticidal activity against Bacillus subtilis; assay type: functional
[10] = Cytotoxicity against mouse NS1 cells; assay type: functional

Row | Molecule | LD99 (Haemonchus contortus [1]) [µM] | Activity (Ctenocephalides felis [3]) [%] | further results
1 | N#C/C(=C\c1ccc[nH]1)c1cccc(C(F)(F)F)c1 | 3.6 | 56 | LC50 (Ctenocephalides felis [2]): 9.9 ug/sq.cm
2 | N#C/C(=C\c1ccc[nH]1)c1ccc(Cl)c(Cl)c1 | 2.9 | 41 | 
3 | N#C/C(=C\c1ccc[nH]1)c1ccc(C(F)(F)F)cc1 | 3.1 | 20 | 
4 | N#C/C(=C\c1ccc[nH]1)c1ccccc1F | 12 | 92 | LC50 (Ctenocephalides felis [2]): 0.59 ug/sq.cm
5 | Cc1cccc(/C(C#N)=C/c2ccc[nH]2)c1 | 6 | 42 | 
6 | Cc1ccc(S(=O)(=O)n2cccc2/C=C(\C#N)c2ccc(Cl)cc2)cc1 | 31 | 0 | 
7 | N#C/C(=C\c1ccc[nH]1)c1ccc(Cl)cc1 | 1.8 |  | LC50 (Ctenocephalides felis [2]): 0.17 ug/sq.cm; Activity (Ctenocephalides felis [4]): 95%
8 | N#C/C(=C\c1ccc[nH]1)c1ccccc1C#N | >68 | 11 | 
9 | N#C/C(=C\c1ccc[nH]1)c1ccccc1C(F)(F)F |  | 14 | 
10 | N#C/C(=C\c1cc(Cl)c(Cl)[nH]1)c1ccc(Cl)cc1 | 10 | 15 | 
11 | N#C/C(=C\c1ccc[nH]1)c1ccccc1 | 2.4 | 98 | LC50 (Ctenocephalides felis [2]): 0.26 ug/sq.cm
12 | Cc1ccc(/C(C#N)=C/c2ccc[nH]2)cc1 | 4.5 | 69 | 
13 | Cc1ccccc1/C(C#N)=C/c1ccc[nH]1 | 18 | 100 | LC50 (Ctenocephalides felis [2]): 0.08 ug/sq.cm
14 | N#C/C(=C\c1ccc[nH]1)c1cccc(F)c1 | 8 | 78 | LC50 (Ctenocephalides felis [2]): 0.78 ug/sq.cm
15 | N#C/C(=C\c1cc(Br)c[nH]1)c1ccc(F)cc1 | 17 | 15 | 
16 | COC(=O)n1cccc1/C=C(\C#N)c1ccc(Cl)cc1 | 4.4 | 16 | 
17 | CC(C)(C)OC(=O)n1cccc1/C=C(\C#N)c1ccc(Cl)cc1 | 11 | 9 | 
18 | N#C/C(=C\c1ccc[nH]1)c1cccc(Oc2ccccc2)c1 | 11 | 10 | 
19 | CN(C)C(=S)n1cccc1/C=C(\C#N)c1ccc(Cl)cc1 | 32 | 19 | 
20 | CC(C)c1ccc(/C(C#N)=C/c2ccc[nH]2)cc1 |  | 100 | LC50 (Ctenocephalides felis [2]): 1.32 ug/sq.cm
21 | N#C/C(=C\c1ccc[nH]1)c1ccc(Cl)cc1Cl | 11 | 8 | 

Row | Molecule | LD99 (Haemonchus contortus [1]) [µM] | Activity (Ctenocephalides felis [3]) [%] | further results
22 | Cc1ccc(/C(C#N)=C/c2ccc[nH]2)c(C)c1 |  | 44 | 
23 | c1ccc([C@H]2CN3CCSC3=N2)cc1 [LEVAMISOLE] | 0.66 |  | 
24 | N#C/C(=C\c1ccc[nH]1)c1ccc(F)c(F)c1 | 7.6 | 17 | 
25 | N#C/C(=C\c1ccc[nH]1)c1ccc(C#N)cc1 | 46 | 44 | 
26 | Cc1cc(C(C#N)c2ccc(Cl)cc2)c(Cl)cc1NC(=O)c1cc(I)cc(I)c1O (stereo unspecified) [CLOSANTEL] | 9.4 |  | 
27 | CC(C)=CCn1cccc1/C=C(\C#N)c1ccc(Cl)cc1 | >51 | 0 | 
28 | N#C/C(=C\c1ccc[nH]1)c1ccc([N+](=O)[O-])cc1 | >63 | 6 | 
29 | N#C/C(=C\c1ccc[nH]1)c1ccccc1Br | 12 | 30 | 
30 | CCN(CC)C(=O)n1cccc1/C=C(\C#N)c1ccc(Cl)cc1 | 11 | 8 | 
31 | N#C/C(=C\c1ccc[nH]1)c1c(F)cccc1F | 52 | 17 | 
32 | N#C/C(=C\c1ccc[nH]1)c1ccc(F)cc1 | 2 | 78 | LC50 (Ctenocephalides felis [2]): 0.3 ug/sq.cm
33 | N#C/C(=C\c1ccc[nH]1)c1cccc(Cl)c1 | 3.3 | 28 | 
34 | N#C/C(=C\c1ccc[nH]1)c1ccccc1Cl | 12 | 19 | 
35 | CCOCn1cccc1/C=C(\C#N)c1ccc(Cl)cc1 | 19 |  | Activity (Ctenocephalides felis [4]): 6%
36 | COc1ccc(/C(C#N)=C/c2ccc[nH]2)cc1 | 6.7 | 31 | 
37 | CCC(=O)n1cccc1/C=C(\C#N)c1ccc(Cl)cc1 | 1.3 | 12 | 
38 | N#C/C(=C\c1ccc[nH]1)c1ccc(F)c(Cl)c1 | 5.1 | 5 | 
39 | N#C/C(=C\c1ccc[nH]1)c1cccc(Br)c1 | 3.4 | 24 | 
40 | N#C/C(=C\c1cccn1Cc1ccccc1)c1ccc(Cl)cc1 | 44 | 3 | 
41 | N#CC(C#N)=Cc1cc(Cl)c(Cl)[nH]1 | 1.8 |  | Activity (Saccharomyces cerevisiae): inactive; Activity (Ctenocephalides felis [2]): inactive; LD99 [5]: 2.2 µM; LD99 (Haemonchus contortus [6]): 2.2 µM; LD99 (Haemonchus contortus [7]): 2.2 µM; LD99 (Haemonchus contortus [8]): 2.2 µM; LD99 [9]: 9 µM; LD99 (Bacillus subtilis): 1.7 µM; LD99 [10]: 13 µM
42 | N#C/C(=C\c1ccc[nH]1)c1ccc(I)cc1 | 2.2 | 14 | 

Row | Molecule | LD99 (Haemonchus contortus [1]) [µM] | Activity (Ctenocephalides felis [3]) [%] | further results
43 | N#C/C(=C\c1ccc[nH]1)c1ccccc1-c1ccccc1 |  | 2 | 
44 | N#C/C(=C\c1cc(Br)c[nH]1)c1ccc(C(F)(F)F)cc1 | >44 | 15 | 
45 | CCc1ccc(/C(C#N)=C/c2ccc[nH]2)cc1 | 4 | 58 | 
46 | N#C/C(=C\c1ccc[nH]1)c1ccc(F)cc1Cl | 12 | 30 | 
47 | CC(C)(C)c1ccc(/C(C#N)=C/c2ccc[nH]2)cc1 | 13 | 87 | LC50 (Ctenocephalides felis [2]): 0.48 ug/sq.cm
48 | N#C/C(=C\c1ccc[nH]1)c1cc(C(F)(F)F)cc(C(F)(F)F)c1 | >45 | 27 | 
49 | Cn1cccc1/C=C(\C#N)c1ccc(Cl)cc1 | 7.8 |  | Activity (Ctenocephalides felis [4]): 13%
50 | COc1ccccc1/C(C#N)=C/c1ccc[nH]1 |  | 9 | 
51 | N#C/C(=C\c1cc(Br)c[nH]1)c1ccc(Cl)c(Cl)c1 | 7.3 | 19 | 
52 | N#C/C(=C\c1cc(Br)c[nH]1)c1cccc(C(F)(F)F)c1 | 9.5 |  | 
53 | N#C/C(=C\c1cc(Br)c[nH]1)c1ccc(Cl)cc1 | 1.5 | 23 | 
54 | N#C/C(=C\c1ccc[nH]1)c1ccc(Cl)cc1F | 10 | 5 | 
55 | N#Cc1nn(-c2c(Cl)cc(C(F)(F)F)cc2Cl)c(N)c1[S+]([O-])C(F)(F)F (stereo unspecified) [FIPRONIL] |  |  | LC50 (Ctenocephalides felis [2]): 0.018 ug/sq.cm
56 | N#C/C(=C\c1ccc[nH]1)c1ccc(-c2ccccc2)cc1 | 28 | 46 | 
57 | N#C/C(=C\c1ccc[nH]1)c1ccc(Br)cc1 | 0.84 | 42 | 
58 | N#C/C(=C\c1cccn1C(=O)c1ccccc1)c1ccc(Cl)cc1 | 3.8 | 6 | 
59 | N#C/C(=C\c1cc(Br)c[nH]1)c1cccc(F)c1 | 38 | 18 | 
60 | N#C/C(=C\c1ccc[nH]1)c1c(F)cccc1Cl | >61 | 7 | 
61 | N#C/C(=C\c1ccc[nH]1)c1ccc(F)cc1F | 11 | 5 | 
62 | IVERMECTIN | 0.0057 |  | 

Source: ChEMBL document CHEMBL1146324, “Discovery of (Z)-2-phenyl-3-(1H-pyrrol-2-yl)acrylonitrile derivatives active against Haemonchus contortus and Ctenocephalides felis (cat flea)” (2007)
